Laboratory results as given in ChEMBL document CHEMBL2202989, “New adamantane phenylalkylamines with σ-receptor binding affinity and anticancer activity, associated with putative antagonism of neuropathic pain” (J Med Chem, 2012).

Columns and labels:
[1] = system: IGROV-1; assay: Growth inhibition of human IGROV1 cells after 48 hrs by SRB assay; type: functional; conditions: IGROV-1, 48 h; for CC50: read-out: LC50 (the source's name)
How it was run: (§1)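 Cells grown in RPMI 1640 with 5% heat-inactivated FCS, 2 mM L-glutamine and antibiotics, 37 °C, 5% CO2. Seeded at 3500–30000 cells/well and left 24 h before dosing. DMSO solutions added at 10-fold dilutions from 100 to 0.01 μM for 48 h. Cells TCA-fixed and SRB-stained, absorbance read at 540 nm; GI50 derived against the time-zero plate.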

[2] = (§2) Growth inhibition of human NHDF cells after 48 hrs by SRB assay; type: cell-based; conditions: NHDF cells; how it was run: as §1
[3] = system: NHDF; assay: as §2; type: cell-based; conditions: nhdf, 48 h; how it was run: as §1
[4] = molecular target: Sigma non-opioid intracellular receptor 1 (Homo sapiens, UniProt Q99720); assay: Displacement of [3H]-(+)-pentazocine from sigma 1 receptor in human Jurkat cell membrane; type: cell membranes
Chain of Sigma non-opioid intracellular receptor 1 (Q99720 whole entry): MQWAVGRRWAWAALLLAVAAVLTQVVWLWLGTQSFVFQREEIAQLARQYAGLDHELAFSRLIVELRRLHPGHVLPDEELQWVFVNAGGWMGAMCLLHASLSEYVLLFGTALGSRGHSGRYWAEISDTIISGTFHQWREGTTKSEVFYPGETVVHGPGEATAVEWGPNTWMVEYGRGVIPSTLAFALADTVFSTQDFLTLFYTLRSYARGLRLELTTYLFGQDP
How it was run: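 Jurkat cell membranes incubated with 8 nM [3H](+)-pentazocine and a range of test concentrations for 2 h at 22 °C in Tris-HCl buffer, pH 7.4. Nonspecific binding defined with 10 μM haloperidol. Run in triplicate.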

[5] = Growth inhibition of human MSC cells after 48 hrs by SRB assay; type: cell-based; how it was run: as §1
[6] = system: HCT-116; assay: Growth inhibition of human HCT116 cells after 48 hrs by SRB assay; type: functional; conditions: HCT-116, 48 h; for CC50: read-out: LC50 (the source's name); how it was run: as §1
[7] = system: HCT-15; assay: Growth inhibition of human HCT15 cells after 48 hrs by SRB assay; type: functional; conditions: HCT-15, 48 h; for CC50: read-out: LC50 (the source's name); how it was run: as §1
[8] = Displacement of [3H]1,3-di-otolylguanidine from sigma 2 receptor in rat cerebral cortex membranes; type: cell membranes, Membrane
How it was run: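 Rat cerebral cortex membranes incubated with 5 nM [3H]DTG plus 300 nM (+)-pentazocine to mask σ1 sites, together with a range of test concentrations, 2 h at 22 °C in Tris-HCl, pH 7.4. Nonspecific binding defined with 10 μM haloperidol.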

[9] = system: HL-60(TB); assay: Growth inhibition of human HL-60(TB) cells after 48 hrs by SRB assay; type: functional; conditions: HL-60, 48 h; for CC50: read-out: LC50 (the source's name)
How it was run: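 Cells kept in RPMI 1640 with 5% FCS at 37 °C, 5% CO2, and seeded 24 h before dosing. Compound given from DMSO at 10-fold dilutions, 100 to 0.01 μM, for 48 h. Cells fixed with TCA, stained with SRB, absorbance read at 540 nm. GI50 taken from a time-zero plate.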

[10] = Displacement of [3H]batrachotoxin benzoate from Na+ channel after 60 mins by liquid scintillation counting
How it was run: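 Na+ channel site 2 binding: vesicle preparation (150−500 μg protein) incubated 60 min with 20−25 nM [3H]BTX-B and 50 μg Leiurius quinquestriatus venom. Buffer was 130 mM choline chloride, 50 mM HEPES/Tris pH 7.4, glucose, MgSO4, KCl, BSA. Filtered on GF/C with cold washes; scintillation counting. Nonspecific binding defined with 250 μM veratridine.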

[11] = system: DU-145; assay: Growth inhibition of human DU145 cells after 48 hrs by SRB assay; type: functional; conditions: DU-145, 48 h; for CC50: read-out: LC50 (the source's name); how it was run: as §1
[12] = system: BXPC-3; assay: Growth inhibition of human BxPC3 cells after 48 hrs by SRB assay; type: functional; conditions: BXPC-3, 48 h; how it was run: as §1
[13] = system: U-251; assay: Growth inhibition of human U251 cells after 48 hrs by SRB assay; type: functional; conditions: U-251, 48 h; for CC50: read-out: LC50 (the source's name); how it was run: as §1
[14] = system: PC-3; assay: Growth inhibition of human PC3 cells after 48 hrs by SRB assay; type: functional; conditions: PC-3, 48 h; for CC50: read-out: LC50 (the source's name); how it was run: as §1
[15] = system: MCF7; assay: Growth inhibition of human MCF7 cells after 48 hrs by SRB assay; type: functional; conditions: MCF7, 48 h; for CC50: read-out: LC50 (the source's name); how it was run: as §1
[16] = (§3) Growth inhibition of human HUVEC cells after 48 hrs by SRB assay; type: cell-based; conditions: HUVEC cells; how it was run: as §1
[17] = system: HUVEC; assay: as §3; type: cell-based; conditions: huvec, 48 h; how it was run: as §1
[18] = system: SK-HEP1; assay: Growth inhibition of human SKHEP1 cells after 48 hrs by SRB assay; type: functional; conditions: SK-HEP1, 48 h; for CC50: read-out: LC50 (the source's name); how it was run: as §1
[19] = system: OVCAR-5; assay: Growth inhibition of human OVCAR5 cells after 48 hrs by SRB assay; type: functional; conditions: OVCAR-5, 48 h; how it was run: as §1
[20] = system: MIA PaCa-2; assay: Growth inhibition of human MIAPaCa2 cells after 48 hrs by SRB assay; type: functional; conditions: MIA PaCa-2, 48 h; for CC50: read-out: LC50 (the source's name); how it was run: as §1
[21] = system: BXPC-3; assay: Antitumor activity against human BxPC3 cells xenografted in SCID mouse assessed as tumor growth inhibition at 35 mg/kg, ip administered twice a week for three cycles measured after 3 cycles relative to control; type: functional; conditions: BXPC-3, ip, route intraperitoneal, read-out: TGI
How it was run: (§4)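 SCID mice bearing BxPC3 pancreatic xenografts, 10 mice per group (20 tumors). Drug dissolved in water for injection, given ip twice a week for three cycles. Controls were untreated and 5% Tween 80 vehicle. Tumor volume measured by caliper twice weekly; reduction reported on termination day. Two-tailed Student's t test.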

[22] = system: BXPC-3; assay: Antitumor activity against human BxPC3 cells xenografted in SCID mouse assessed as tumor growth inhibition at 17 mg/kg, ip administered twice a week for three cycles measured after 3 cycles relative to control; type: functional; conditions: BXPC-3, ip, route intraperitoneal, read-out: TGI; how it was run: as §4
[23] = system: PC-3; assay: Antitumor activity against human PC3 cells xenografted in SCID mouse assessed as bone metastasis at 20 mg/kg, ip administered once a week for two cycles measured after 2 cycles relative to control; type: functional; conditions: route intraperitoneal
How it was run: (§5)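 PC3 xenografts were grown in SCID mice (10^6 cells per inoculum), 14 mice (28 tumors) per group, dosed ip from about 100 mm3. The test agent was given in 5% Tween 80; paclitaxel was given in Cremophor diluted in saline, with a vehicle of 1:1 ethanol/Cremophor diluted 1:3 in saline. Volume and %ΔT/ΔC were derived from caliper readings twice weekly. Occurrence of primary tumors and of axillary and bone metastases was scored (n = 7). Two-tailed t test.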

[24] = system: PC-3; assay: Antitumor activity against human PC3 cells xenografted in SCID mouse assessed as tumor growth inhibition at 20 mg/kg, ip administered once a week for two cycles measured after 2 cycles relative to control; type: functional; conditions: PC-3, ip, route intraperitoneal, read-out: TGI; how it was run: as §5
[25] = system: PC-3; assay: Antitumor activity against human PC3 cells xenografted in SCID mouse assessed as primary tumor occurrence at 20 mg/kg, ip administered once a week for two cycles measured after 2 cycles relative to control; type: functional; conditions: route intraperitoneal; how it was run: as §5
[26] = system: DU-145; assay: Antitumor activity against human DU145 cells xenografted in SCID mouse assessed as tumor growth inhibition at 20 mg/kg, ip administered once a week for two cycles measured after 2 cycles relative to control; type: functional; conditions: DU-145, ip, route intraperitoneal, read-out: TGI
How it was run: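 DU145 xenografts were grown in SCID mice from 10^6-cell inocula, with at least 30 animals in total. Treatment started ip at a mean tumor volume of about 100 mm3. The test agent was given in 5% Tween 80; paclitaxel was dissolved in Cremophor and diluted in saline. Caliper volumes were taken twice weekly and %ΔT/ΔC calculated; two-tailed t test.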

[27] = system: PC-3; assay: Antitumor activity against human PC3 cells xenografted in SCID mouse assessed as axillary metastasis at 20 mg/kg, ip administered once a week for two cycles measured after 2 cycles relative to control; type: functional; conditions: route intraperitoneal; how it was run: as §5
[28] = system: BXPC-3; assay: Antitumor activity against human BxPC3 cells xenografted in SCID mouse assessed as tumor growth inhibition at 70 mg/kg, ip administered twice a week for three cycles measured after 3 cycles relative to control; type: functional; conditions: BXPC-3, ip, route intraperitoneal, read-out: TGI
How it was run: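 BxPC3 xenografts were grown in SCID mice from inocula of 10^6 exponentially growing cells, with 10 mice (20 tumors) per group. Treatment started ip once tumors averaged about 100 mm3. The test agent was given in 5% Tween 80 and gemcitabine in water for injection. Tumor volume was measured by caliper twice weekly and %ΔT/ΔC was computed; two-tailed Student's t test.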

[29] = system: BXPC-3; assay: Antitumor activity against human BxPC3 cells xenografted in SCID mouse assessed as tumor growth inhibition at 10 mg/kg, ip administered 5 times a week for one cycle relative to control; type: functional; conditions: BXPC-3, ip, route intraperitoneal, read-out: TGI

c1ccc(C(c2ccc(CCCN3CCNCC3)cc2)C23CC4CC(CC(C4)C2)C3)cc1 (stereo not drawn)
GI50 [1]: 3.29 µM | TGI [1]: 6.34 µM | CC50 [1]: 0.00939 µM | GI50 at 48 h [2]: 4.07 µM | LC50 [3]: 9.58 µM | TGI [3]: 6.82 µM | IC50 [4]: 0.042 µM | TGI [5]: 7.28 µM | GI50 [6]: 2.96 µM | TGI [6]: 5.85 µM | CC50 [6]: 0.00874 µM | GI50 [7]: 3.15 µM | TGI [7]: 6.13 µM | CC50 [7]: 0.00911 µM | IC50 [8]: 0.461 µM | GI50 [9]: 0.00301 µM | TGI [9]: 0.00822 µM | CC50 [9]: 0.1 µM | IC50 [10]: > 1 µM | GI50 [11]: 2.83 µM | TGI [11]: 5.65 µM | CC50 [11]: 0.00846 µM | GI50 [12]: 3.38 µM | LC50 [12]: 0.00944 µM | TGI [12]: 6.41 µM | GI50 [13]: 3.3 µM | TGI [13]: 5.87 µM | CC50 [13]: 0.00844 µM | GI50 [14]: 3.06 µM | TGI [14]: 5.71 µM | CC50 [14]: 0.00837 µM | GI50 [15]: 3.1 µM | TGI [15]: 5.97 µM | CC50 [15]: 0.00884 µM | GI50 at 48 h [16]: 3.97 µM | LC50 [17]: 100 µM | TGI [17]: 7.17 µM | GI50 [18]: 3.67 µM | TGI [18]: 6.19 µM | CC50 [18]: 0.0087 µM

O=c1[nH]cc(F)c(=O)[nH]1 [FLUOROURACIL]
GI50 [19]: 26.4 µM | TGI [19]: 100 µM | CC50 ([19]; read-out: LC50 (the source's name)): 0.1 µM | GI50 [1]: 8.12 µM | TGI [1]: 100 µM | CC50 [1]: 0.1 µM | GI50 at 48 h [2]: 62 µM | TGI [3]: 100 µM | TGI [5]: 1 µM | GI50 [6]: 8.8 µM | TGI [6]: 100 µM | CC50 [6]: 0.1 µM | GI50 [7]: 21.1 µM | TGI [7]: 100 µM | CC50 [7]: 0.1 µM | GI50 [20]: 30.6 µM | TGI [20]: 100 µM | CC50 [20]: 0.1 µM | inhibition in vivo at 35 mg/kg [21]: 36.7% | GI50 [9]: 0.1 µM | TGI [9]: 0.1 µM | CC50 [9]: 0.1 µM | inhibition in vivo at 17 mg/kg [22]: 23.7% | GI50 [11]: 20 µM | TGI [11]: 100 µM | CC50 [11]: 0.1 µM | GI50 [12]: 2.9 µM | TGI [12]: 8.4 µM | GI50 [13]: 69.6 µM | TGI [13]: 100 µM | CC50 [13]: 0.1 µM | GI50 [14]: 10.5 µM | TGI [14]: 100 µM | CC50 [14]: 0.1 µM | GI50 [15]: 14.5 µM | TGI [15]: 100 µM | CC50 [15]: 0.1 µM | GI50 at 48 h [16]: 3.6 µM | GI50 [18]: 7.6 µM | TGI [18]: 100 µM | CC50 [18]: 0.1 µM

CC(=O)O[C@H]1C(=O)[C@@]2(C)[C@H]([C@H](OC(=O)c3ccccc3)[C@]3(O)C[C@H](OC(=O)[C@H](O)[C@@H](NC(=O)c4ccccc4)c4ccccc4)C(C)=C1C3(C)C)[C@]1(OC(C)=O)CO[C@@H]1C[C@@H]2O [PACLITAXEL]
Activity [23]: 86% | inhibition in vivo at 20 mg/kg [24]: 79.1% | Activity [25]: 100% | inhibition in vivo at 20 mg/kg [26]: 26.6% | Activity [27]: 14%

Nc1ccn([C@@H]2O[C@H](CO)[C@@H](O)C2(F)F)c(=O)n1 [GEMCITABINE]
inhibition in vivo at 70 mg/kg [28]: 38.1% | GI50 [20]: 35.8 µM | TGI [20]: 100 µM | CC50 [20]: 0.1 µM | GI50 [12]: 3.64 µM | TGI [12]: 9.05 µM

Nc1ccn([C@@H]2O[C@H](CO)[C@@H](O)[C@@H]2O)c(=O)n1 [CYTARABINE]
inhibition in vivo at 10 mg/kg [29]: 23.8%
